Screening results from PubChem.
NadD inh: blocks S. aureus nicotinate mononucleotide adenylyltransferase | 0.78% of 360,000 active | inhibition, % at 20 µM | purified NadD enzyme, colorimetric absorbance read-out | AID 602399; in the data active = inhibition above about 26%
NR2E3 ag-1: human photoreceptor-specific nuclear receptor agonism | CHO-S Gal4-NCOR/VP16-NR2E3 two-hybrid, luciferase | inhibition of corepressor binding, % at 3.98 µM | 0.35% of 360,000 active | AID 602229;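 active = inhibition above the mean of all tested compounds plus 3 SD, cut at about 70% in these data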;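 note: higher means lower luciferase signal from less NR2E3 corepressor binding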
bovine MsrA act: activates bovine MsrA enzyme. activation, % at 10.6 µM. purified bovine MsrA, absorbance read-out. 0.3% of 360,000 active; in the data active = activation above about 7.5%
GalR3 antagonist: antagonists of human GalR3. O60755. HEK293 GalR3-CNG cAMP membrane potential fluorescence; galR3 body fused to GalR1 C-terminus. inhibition, % at 3 µM. 0.44% of 360,000 active;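 active = inhibition above the screen-wide average plus 3 SD, cut at about 13% in these data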;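 note: forskolin and galanin both at EC90 stimulate the cells; cAMP rise reported by CNG channel membrane potential dye signal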
Target sequence (O60755 1-299 limits assumed): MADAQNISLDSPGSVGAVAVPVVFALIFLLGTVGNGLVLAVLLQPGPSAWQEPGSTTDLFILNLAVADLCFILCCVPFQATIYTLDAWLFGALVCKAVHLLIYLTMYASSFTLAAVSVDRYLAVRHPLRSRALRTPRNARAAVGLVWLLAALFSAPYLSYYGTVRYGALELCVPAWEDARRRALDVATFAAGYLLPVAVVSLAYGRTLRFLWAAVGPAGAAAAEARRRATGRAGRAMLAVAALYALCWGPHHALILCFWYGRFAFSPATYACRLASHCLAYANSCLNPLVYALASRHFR
NR2E3 ag-2: activates human photoreceptor nuclear receptor NR2E3; Q9Y5X4; GST-NR2E3/biotin-RetCOR TR-FRET, 1536-well; inhibition of corepressor binding, % at 4.78 µM; 0.12% of 320,000 active; AID 2300;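 active = percent inhibition above the cutoff of mean plus 3 SD of all tested compounds, set per screening campaign, cut at about 20% in these data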
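system = GST-tagged NR2E3 plus biotinylated RetCOR corepressor | input = 1.35 nM GST-NR2E3 | also added = 7 nM biotin-RetCOR | schedule = 5 h incubation at 4 °C | measured by = TR-FRET with europium anti-GST and streptavidin-D2, 340 nm excitation | read-out = percent loss of FRET ratio relative to control wells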
MsrA inh: bovine MsrA inhibition. 0.75% of 360,000 active. inhibition, % at 15.5 µM. AID 651718. purified bovine MsrA, absorbance read-out
MsrA inh confirm: bovine MsrA inhibition, confirmed; shares compounds with MsrA inh; purified bovine MsrA, absorbance read-out; inhibition, % at 15.5 µM; 41% of 2,300 active;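 note: coupled to thioredoxin reductase with NADPH and selenocystamine and DMSO as substrate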
GalR3 conf: confirmation of human galanin receptor 3 antagonists. inhibition, % at 3 µM. shares compounds with GalR3 antagonist. 59% of 1,600 active. HEK293 GalR3 CNG cAMP biosensor, membrane potential fluorescence; galR3 fused to GalR1 carboxy tail; challenged with forskolin and galanin at EC90. AID 652245;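 active = inhibition above the primary screen's cutoff, the mean inhibition of all screened compounds plus 3 SD, cut at about 13% in these data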
CNG parental: parental cell agonism counter-screen for GalR3 antagonists. shares compounds with GalR3 antagonist. HEK293-CNG parental cells, cAMP membrane potential fluorescence; normalised: DMSO wells 0%, forskolin wells 100%. activation, % at 3 µM. 10% of 1,600 active. AID 652268; in the data active = activation above about 1.3%
Large screens that a line does not name were inactive (follow-up assays come after a bar, where shown). A selection: hits, their analogues and other compounds. The true share with any hit is near 2.5%. Cut-off read from the data, not from the text of the source, unless noted: active = inhibition above about 4.5%; inactive = the rest.

O=C(Nc1ccc(C(=O)O)cc1)/C(=C\c1ccc2c(c1)OCO2)NC(=O)c1ccc(Br)o1	MsrA inh 5.1 | MsrA inh confirm inactive
COc1cc(/C=C2/C(=N)N3N=C(CC(=O)N4CCOCC4)SC3=NC2=O)ccc1OC(C)c1ccccc1 (stereo not given)	none
Cc1ccc(S(=O)(=O)Cn2nnnc2C(CC(C)C)N2CCN(c3ccccc3)CC2)cc1 (stereo not given)	none
CCOc1ccc(N2C(=O)CC(Sc3ncccn3)C2=O)cc1 (stereo not given)	none
CCOc1ccc(S(=O)(=O)N2CCCCC2)cc1NC(=O)CSCc1c(C)noc1C	none
CCOC(=O)C(C)Sc1nnc(NC(=O)c2ccc3c(c2)OCO3)s1 (stereo not given)	MsrA inh 5.1 | MsrA inh confirm inactive
CN(C)c1ccc(/C=N/NC(=O)c2ccc3c(c2)OCCO3)cc1	MsrA inh 5.0 | MsrA inh confirm 5.5
COc1cc(/C=N/NC(=O)c2ccc3c(c2)OCO3)ccc1O	MsrA inh 6.3 (no result: NR2E3 ag-2) | MsrA inh confirm inactive
COc1cc(C=NNC(=O)c2ccc(NS(=O)(=O)c3cccs3)cc2)cc(Br)c1O	MsrA inh 5.6 (no result: NR2E3 ag-2) | MsrA inh confirm 6.0
COc1ccc(NC(=O)/C=C/c2ccco2)cn1	MsrA inh 4.9 | MsrA inh confirm inactive
Cc1cccc(NC(=O)CCc2ccccc2)c1	none
O=C1CC(C(=O)O)S/C(=N\N=C\c2ccc(Br)cc2)N1 (stereo not given)	MsrA inh 4.9 | MsrA inh confirm inactive
COCCn1c(C)cc(C(=O)COc2nc3ccccc3nc2C)c1C	GalR3 antagonist 98, MsrA inh 4.8 | MsrA inh confirm inactive | GalR3 conf 85 | CNG parental inactive
O=C(Nc1ccc(C(=O)O)cc1)/C(=C\c1ccc2c(c1)OCO2)NC(=O)c1ccco1	MsrA inh 7.4 | MsrA inh confirm 5.0
C/C(=C\c1ccc2c(c1)OCO2)C(=O)c1c(C)cc(C)[nH]c1=O	MsrA inh 5.5 | MsrA inh confirm inactive
Cc1cc(/C=C(\C#N)C(=O)NCc2ccco2)c(C)n1-c1ccc(C(=O)O)cc1	MsrA inh 6.8 (no result: GalR3 antagonist) | MsrA inh confirm inactive | GalR3 conf inactive | CNG parental inactive
O=C(N/N=C/c1ccc2c(c1)OCO2)c1ccc(Br)o1	MsrA inh 7.5 | MsrA inh confirm 8.3
COc1cc(C(=O)N/N=C/c2sccc2C)cc(OC)c1OC	GalR3 antagonist 14, MsrA inh 5.1 (no result: NR2E3 ag-2) | MsrA inh confirm inactive | GalR3 conf inactive | CNG parental 1.8
CC(C)(C)CN1C(N)=NC[C@@H]1Cc1ccccc1	none (no result: GalR3 antagonist) | GalR3 conf inactive | CNG parental inactive
O=C(NCc1ccccc1Cl)C1CCCN(S(=O)(=O)c2cccc3nonc23)C1 (stereo not given)	none
O=C(O)CCCn1cc(NC(=O)c2ccc(F)cc2)cn1	none
C#Cc1ccc([C@@H]2C=C(C(=O)Nc3ccccc3)O[C@H](OCC)[C@H]2CCCO)cc1	none (no result: GalR3 antagonist) | GalR3 conf inactive | CNG parental inactive
COc1ccc(-c2cc(-c3ccc(O)cc3)nc(N)c2C#N)cc1OC	none
Cc1onc(-c2ccccc2)c1C(=O)NC(=S)NNC(=O)c1ccc(O)cc1	none (no result: GalR3 antagonist) | GalR3 conf inactive | CNG parental inactive
NS(=O)(=O)c1ccc(Nc2ccccc2)c([N+](=O)[O-])c1	MsrA inh 4.9 | MsrA inh confirm inactive
CSc1nc2sc3c(c2c2nnnn12)CCCC3	MsrA inh 12 | MsrA inh confirm 17
CC1(C)CC(N2CCCCC2)=CC(=[N+]2CCCCC2)C1	GalR3 antagonist 47, MsrA inh 10 | MsrA inh confirm 8.1 | GalR3 conf 13 | CNG parental inactive
Fc1ccc(-n2nnc(-c3cccnc3)n2)cc1	none
COc1cc(/C=N/NC(=O)/C(=C\c2ccc3c(c2)OCO3)NC(=O)c2ccccc2)ccc1O	MsrA inh 8.7 | MsrA inh confirm 4.9
CC(Nc1ccc(N2CCOCC2)cc1)C(=O)N1c2ccccc2CC1C (stereo not given)	none
CN(C)c1ccc(C(=O)N/N=C/c2ccccn2)cc1	MsrA inh 7.4 | MsrA inh confirm inactive
OCCOCCn1c(-c2ccccc2)nc(=S)c2c1CCCC2	MsrA inh 5.9 | MsrA inh confirm inactive
COC(=O)COc1ccc2oc(=O)cc(-c3cc4cccc(OC)c4o3)c2c1	MsrA inh 7.4 | MsrA inh confirm 15
CN1CCN(c2nc(C#N)cc(-c3ccccc3)n2)CC1	MsrA inh 5.0 | MsrA inh confirm inactive
CO/N=C/NC(=O)NOCc1ncc(C(F)(F)F)cc1Cl	none
COc1ccc(C=Nc2ccc3[nH]ncc3c2)c(O)c1	none
O=C(COC(=O)C1=NN(c2ccccc2)C(=O)CC1)Nc1ccc([N+](=O)[O-])cc1C(F)(F)F	MsrA inh 12 | MsrA inh confirm 11
O=C(N/N=C/c1cnc2ccccc2n1)c1cccc(F)c1	MsrA inh 5.8 | MsrA inh confirm inactive
CC1=CC(=C(C#N)C#N)C=C(C)N1CCN1CCNCC1	MsrA inh 6.5 | MsrA inh confirm 7.9
CCN(CCCCCCN)c1ccc2c(=O)[nH][nH]c(=O)c2c1	none
O=C(N/N=C/c1ccc2c(c1)OCO2)c1cccs1	MsrA inh 6.1 | MsrA inh confirm inactive
Cc1ccc(Cc2c(-c3ccc(C)cc3)nc3ccc(Br)cn23)cc1	none (no result: NR2E3 ag-2)
CCCn1c(C(CO)Nc2nc(-c3cccc(Br)c3)cs2)nc2ccccc21 (stereo not given)	none
COc1ccc(C(=O)NNC(=O)c2ccc(S(=O)(=O)N3CC(C)OC(C)C3)cc2)cc1 (stereo not given)	none
CC(=O)c1cccc(NC(=O)CN2C(=O)COc3ccc(S(=O)(=O)N4CCOCC4)cc32)c1	none
COc1ccc2oc(C(=O)NC(C)c3ccccn3)c(C)c2c1 (stereo not given)	none (no result: NR2E3 ag-2)
CC1CCCN(c2ncnc3c2cnn3-c2ccccc2)C1 (stereo not given)	none
CS(=O)(=O)N1CCN(c2ccccc2NC(=O)c2ccc(Cl)cc2)CC1	none (no result: GalR3 antagonist) | GalR3 conf inactive | CNG parental inactive
CCc1nnc(NC(=O)/C=C/c2ccco2)s1	MsrA inh 6.8 | MsrA inh confirm 6.2
O=C(O)c1ccc(/C=C2\SC(=S)N(NC(=O)c3ccccc3[N+](=O)[O-])C2=O)cc1	MsrA inh 4.8 (no result: NR2E3 ag-2) | MsrA inh confirm inactive
COc1ccc(/C=N/NC(=O)c2c(C)n(C)c3ccc(OC)cc23)c(OC)c1	GalR3 antagonist 14, MsrA inh 4.9 | MsrA inh confirm inactive | GalR3 conf inactive | CNG parental inactive
